We go through two molecules from ChEMBL document CHEMBL5236607, “Membrane-Active Cyclic Amphiphilic Peptides: Broad-Spectrum Antibacterial Activity Alone and in Combination with Antibiotics” (J Med Chem, 2022).

Calls of active or inactive are those of the source. The rule behind the calls is not given here. Peptide text beside a SMILES is read from it.

The test system of one assay is Pseudomonas aeruginosa. The assay is described as follows: Synergistic antibacterial activity against Pseudomonas aeruginosa ATCC […] assessed as fractional inhibitory concentration index incubated for 24 hrs in presence of tobramycin by checkerboard assay. Format: functional.
The test system of assay [1] is Staphylococcus aureus. The assay is described as follows: Synergistic antibacterial activity against methicillin resistant Staphylococcus aureus ATCC BAA-1556 assessed as fractional inhibitory concentration incubated for 24 hrs in presence of tobramycin by checkerboard assay. Format: functional. In short, it runs like this: (§1)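 Checkerboard assay. Inoculum from an LB overnight culture at 0.5 McFarland, diluted 1/150 in MH media. […] Incubated 37 °C for 24 h. FICI = MIC combination/MIC alone summed over both agents. Triplicate.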

Assay [2] has as its system Staphylococcus aureus. Kind of assay: Bactericidal activity against methicillin resistant Staphylococcus aureus assessed as reduction in bacterial cells by time kill assay. Format: functional, organism-based. To be noted: TDE = time-dependent effect. The procedure, abridged:
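Time-kill in Müller–Hinton media. […] Aliquots taken at 0–24 h, serially diluted and plated on MH agar. CFU counted after 24 h at 37 °C. Two independent experiments in triplicate.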

Assay [3] is described as follows: Therapeutic index, ratio of cytotoxicity against human HEKa to MIC for methicillin resistant Staphylococcus aureus.
In assay [4] the test system is Escherichia coli. The assay is described as follows: Bactericidal activity against Escherichia coli assessed as reduction in bacterial cells at 4 times MIC after 2 hrs by time kill assay. On the set-up: scale not given: the % may be the effect or the level left. Format: functional. The procedure, abridged: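 Samples taken at time points from 0 to 24 h, serially diluted and plated on MH agar. CFU counted after 24 h at 37 °C. Untreated culture served as control. Two independent experiments in triplicate.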

The nature of assay [5]: Membrano-lytic effect in bacterial inner membrane mimic DOPC/DOPG (7:3) large unilamellar vesicles assessed as calcein leakage measured upto 100 mins by multimode microplate reader assay. Format: cell membranes. To be noted: dose 5-50 µg/ml. In short, it runs like this: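 Calcein (70 mM) loaded into extruded 100 nm LUVs: DOPC:DOPG 7:3 (w/w) as the bacterial mimic, DOPC/cholesterol 10:1 (w/w) as the mammalian mimic. Free dye removed by gel filtration. Liposomes at 40 μM final lipid in PBS mixed 1:1 with peptide (5–50 μg/mL). Fluorescence (ex 490/em 520 nm) read every 10 min for 100 min; Triton X-100 defines 100% release. Triplicate.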

The subject of assay [6] is Staphylococcus aureus. Kind of assay: Induction of resistance development in methicillin resistant Staphylococcus aureus ATCC BAA-1556 assessed as increase in MIC by microtiter plate reader assay. Format: functional, organism-based. In short, it runs like this: (§2)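 Serial passage resistance assay with 2-fold microdilution MICs in 96-well plates. Each passage takes the well with the highest concentration still permitting growth, adjusts it to 0.5 McFarland, and dilutes it to a final 5 × 10^5 CFU/mL for the next passage. Eighteen passages; MIC recorded at each. Triplicate.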

In assay [7] the test system is Escherichia coli. Kind of assay: Induction of resistance development in Escherichia coli ATCC BAA-2452 assessed as increase in MIC by microtiter plate reader assay. Format: functional, organism-based. In short, it runs like this: as §2
Assay [8] relates to Escherichia coli. Kind of assay: Synergistic antibacterial activity against Escherichia coli ATCC 25922 fractional inhibitory concentration index incubated for 24 hrs in presence of Ciprofloxacin by checkerboard assay. Format: functional. The procedure, abridged: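 Checkerboard assay in MH broth. Inoculum from an LB overnight culture set to 0.5 McFarland and diluted 1/150. […] Each agent was also titrated alone. Incubation 24 h at 37 °C. FIC = combination MIC/individual MIC; FICI = sum of the FICs. Triplicate.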

Assay [9] relates to Staphylococcus aureus. Kind of assay: Synergistic antibacterial activity against methicillin resistant Staphylococcus aureus ATCC BAA-1556 fractional inhibitory concentration incubated for 24 hrs in presence of Ciprofloxacin by checkerboard assay. Format: functional. In short, it runs like this:
as §1

`N=C(N)NCCC[C@@H]1NC(=O)[C@H](CCCNC(=N)N)NC(=O)[C@H](CCCNC(=N)N)NC(=O)[C@H](Cc2c[nH]c3ccccc23)NC(=O)[C@H](Cc2c[nH]c3ccccc23)NC(=O)[C@H](Cc2c[nH]c3ccccc23)NC(=O)[C@H](Cc2c[nH]c3ccccc23)NC(=O)[C@H](CCCNC(=N)N)NC(=O)[C@H](CCCNC(=N)N)NC1=O`: in the assay with Pseudomonas aeruginosa, the “fractional inhibitory concentration index (FICI)” value amounted to 0.5. Also, the FIC with Staphylococcus aureus [1] is listed as 0.25. Moreover, the Activity result was “Tde” in the assay with Staphylococcus aureus [2], 100% in the assay on Escherichia coli [4] and “Dose-Dependent Effect” in assay [5]. Also, the TI in [3] is 63. The result in the assay on Staphylococcus aureus [6] and in the assay with Escherichia coli [7] was inactive.

As to `N=C(N)NCCC[C@@H]1NC(=O)[C@H](CCCNC(=N)N)NC(=O)[C@H](CCCNC(=N)N)NC(=O)[C@H](CCCNC(=N)N)NC(=O)[C@H](Cc2c[nH]c3ccccc23)NC(=O)[C@H](Cc2c[nH]c3ccccc23)NC(=O)[C@H](Cc2c[nH]c3ccccc23)NC(=O)[C@H](Cc2c[nH]c3ccccc23)NC(=O)[C@H](CCCNC(=N)N)NC(=O)[C@H](CCCNC(=N)N)NC1=O` (cyclo(RRRRRRWWWW)), the “fractional inhibitory concentration index (FICI)” value in the assay on Escherichia coli [8] came out at 0.375. For the same molecule, in the assay on Staphylococcus aureus [9], the FIC was determined as 0.25.
